Active and inactive are the calls of the source. No cut-off for these calls is given here.
Assays:
Neutrophil = assay: Ratio of compound to fMLP-OMe potency for induction of chemotactic activity in human neutrophils; type: functional
[1] = Activation of cellular function of cytochalasin B-pretreated human neutrophils assessed as induction of superoxide anion production at 10 uM by microplate-based assay; type: functional, cell-based; conditions: Neutrophil
Outline: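 Microplate ferricytochrome c reduction, superoxide dismutase-inhibitable, in KRPG. Wells held 4 × 10^5 neutrophils and 100 nmol cytochrome c. Cells were pre-incubated with cytochalasin B for 5 min. Peptide (10^-10 to 10^-4 M) was added at zero time at 37 °C. A550 minus A468 was converted to nmol O2− using ε 18.5 mM^-1 cm^-1. Five experiments, duplicate.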

[2] = Activation of cellular function of cytochalasin B-pretreated human neutrophils assessed as maximal induction of lysozyme release at 10 uM after 15 mins by microplate-based assay; type: functional, cell-based; conditions: Neutrophil
Outline: (§1)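 Neutrophils from heparinized peripheral blood of fasting healthy donors (dextran sedimentation, Ficoll-Paque, hypotonic NH4Cl lysis), resuspended in KRPG pH 7.4 with 1 mM MgCl2 and CaCl2. Pre-incubated with cytochalasin B for 15 min at 37 °C, then given peptide (final 10^-10 to 10^-4 M) for 15 min at 37 °C. After centrifugation, lysozyme was read by Micrococcus lysodeikticus lysis rate at 465 nm, as net % of Triton X-100 total. Five experiments, duplicate.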

[3] = Activation of cellular function of cytochalasin B-pretreated human neutrophils assessed as induction of lysozyme release at 1 uM after 15 mins by microplate-based assay; type: functional, cell-based; conditions: Neutrophil; outline: as §1
[4] = Activation of cellular function of human neutrophils assessed as induction of chemotactic activity at 0.01 uM; type: functional, cell-based; conditions: Neutrophil
Outline: (§2)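 48-well microchemotaxis chamber with peptide in the lower compartment, diluted from 10^-2 M DMSO stock into KRPG with 1 mg/mL BSA; tested 10^-12 to 10^-5 M. Filter migration was scored by the leading-front method. Chemotactic index = (migration to attractant − migration to buffer)/migration to buffer. Five experiments, duplicate.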

[5] = Activation of cellular function of human neutrophils assessed as chemotactic index at 0.000001 to 10 uM; type: functional, cell-based; conditions: Neutrophil; outline: as §2
[6] = Activation of cellular function of human neutrophils assessed as chemotactic index at 0.01 uM; type: functional, cell-based; conditions: Neutrophil; outline: as §2

| Compound | Ratio (Neutrophil) | Activity [1] | Activity [2] | Efficacy [3] [%] | Activity [4] | Ratio [5] | Ratio [6] |
| --- | --- | --- | --- | --- | --- | --- | --- |
| COC(=O)[C@H](CCCCN[C@@H](Cc1ccccc1)C(=O)N[C@@H](CC(C)C)C(=O)N[C@H](C=O)CCSC)NC(=O)[C@H](Cc1ccccc1)NC(=O)[C@H](CC(C)C)NC(=O)[C@H](CCSC)NC=O | 10 | Active | Active | 40 | Active | – | – |
| COC(=O)[C@H](Cc1ccccc1)NC(=O)[C@H](CC(C)C)NC(=O)[C@H](CCSC)NC=O | – | – | – | 60 | – | 1.05 | 1.05 |
| COC(=O)[C@H](CCCCN[C@@H](Cc1ccccc1)C(=O)N[C@@H](CC(C)C)C(=O)N[C@H](C=O)CCSC)NC(=O)[C@H](CCCCN[C@@H](Cc1ccccc1)C(=O)N[C@@H](CC(C)C)C(=O)N[C@H](C=O)CCSC)NC(=O)[C@H](Cc1ccccc1)NC(=O)[C@H](CC(C)C)NC(=O)[C@H](CCSC)NC=O | 10 | Active | Active | 40 | Active | 0.95 | 0.9 |
| COC(=O)C[C@H](NCCCC[C@H](NC(=O)[C@H](Cc1ccccc1)NC(=O)[C@H](CC(C)C)NC(=O)[C@H](CCSC)NC=O)C(=O)OC)C(=O)N[C@@H](Cc1ccccc1)C(=O)N[C@@H](CC(C)C)C(=O)N[C@H](C=O)CCSC | 10 | Active | Active | 20 | Active | 0.95 | 0.9 |

— ChEMBL document CHEMBL1154274, “Oligomeric formylpeptide activity on human neutrophils” (2009)
